In one data set the target is Hhat (Homo sapiens, UniProt Q5VTY9). As to the kind of experiment: RU-SKI 43 inhibition kinetics with purified Hhat and ShhN. The format is biochemical. Conditions: Ki with respect to 125I-iodo-palmitoylCoA, noncompetitive inhibitor; purified Hhat, 125I-iodo-palmitoylCoA titrated, 38μM ShhN.
Data set [1] has as its system Hhat-mediated Shh palmitoylation in COS-1 cells. As to the kind of experiment: Shh palmitoylation in COS-1 cells. Type of data set: cell-based. In short, it runs like this: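 COS-1 cells transfected with Shh and HA-Hhat given test compound or DMSO overnight or from the start of […] serum starvation (DMEM, 2% dialyzed FCS). Labeled 4 h at 37°C with 15–30 μCi/ml 125I-iodo-palmitate. Lysed in RIPA, ultracentrifuged, immunoprecipitated 16 h at 4°C, SDS-PAGE with western blot and phosphorimaging. Duplicates, repeated at least three times.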

The subject of another data set is palmitoylation of H-Ras. As to the kind of experiment: H-Ras palmitoylation in COS-1 cells. Type of data set: cell-based. Conditions: COS-1 cells expressing H-Ras N17. In short, it runs like this: (§1)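 COS-1 cells co-transfected with Shh and HA-Hhat plus H-Ras or Fyn. Test compound or DMSO was added the night before or at the start of serum starvation. Cells were starved 1 h in DMEM with 2% dialyzed FCS, then labeled with 15–30 μCi/ml 125I-iodo-palmitate for 4 h at 37°C. Lysates in RIPA were cleared at 100,000xg, immunoprecipitated 16 h at 4°C, run on 12.5% SDS-PAGE and phosphorimaged. Duplicates, repeated ≥3 times.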

A further data set deals with palmitoylation of Fyn. As to the kind of experiment: Fyn palmitoylation in COS-1 cells. The format is cell-based. Conditions: COS-1 cells expressing Fyn. Summed up: as §1
Another data set concerns myristoylation of c-Src. Kind of data set: c-Src myristoylation in COS-1 cells. The format is cell-based. Conditions: COS-1 cells expressing c-Src. In short, it runs like this:
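COS-1 cells were transfected with Shh, HA-Hhat and Src, with test compound or DMSO added the night before or at the start of starvation. After 1 h starvation in DMEM with 2% dialyzed FCS, 30 μCi/ml 125I-iodo-tridecanoate was added for 4 h at 37°C. RIPA lysates were cleared at 100,000xg, immunoprecipitated overnight at 4°C, resolved on 12.5% SDS-PAGE and quantified by phosphorimager. Duplicates, ≥3 repeats.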

The next data set addresses T1, Porcupine (Mus musculus, UniProt Q9JJJ7).
T1 sequence (Q9JJJ7 1-461): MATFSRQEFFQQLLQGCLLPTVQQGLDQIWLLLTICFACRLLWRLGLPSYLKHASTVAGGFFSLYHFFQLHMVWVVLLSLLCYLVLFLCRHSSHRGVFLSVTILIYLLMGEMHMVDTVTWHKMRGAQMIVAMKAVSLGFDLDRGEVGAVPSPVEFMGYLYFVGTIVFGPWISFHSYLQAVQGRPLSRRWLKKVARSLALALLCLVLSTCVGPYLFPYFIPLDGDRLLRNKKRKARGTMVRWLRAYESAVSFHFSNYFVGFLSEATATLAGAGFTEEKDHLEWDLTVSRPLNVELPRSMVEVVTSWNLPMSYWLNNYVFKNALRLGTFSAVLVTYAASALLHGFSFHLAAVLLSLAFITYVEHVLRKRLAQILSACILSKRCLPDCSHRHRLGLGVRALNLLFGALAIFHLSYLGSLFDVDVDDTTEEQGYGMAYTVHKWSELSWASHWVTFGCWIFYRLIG
Kind of data set: Wnt3a fatty acylation by Porcupine in L Wnt-3a cells. The format is cell-based. The conditions noted are these: Mouse L Wnt-3a cells, FLAG-Porcupine. In short, it runs like this:
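Mouse L-Wnt3a cells transfected with 6 μg FLAG-Porcupine or empty vector. After 48 h, serum-starved 3 h in DMEM with 2% dialyzed FCS plus DMSO, 10 μM test compound or 100 nM reference Porcupine inhibitor. Labeled 6 h with 40 μCi 125I-iodo-pentadecanoate. Wnt3a and FLAG-Porcupine immunoprecipitated 16 h at 4°C, then SDS-PAGE, western blot, phosphorimaging. Duplicates, repeated three times.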

Data set [2] has as its system Shh and Hhat in COS-1 cells. Kind of data set: Shh autoprocessing, Shh/Hhat levels and localization in COS-1 cells. The format is cell-based. Conditions: 10µM, 5h. Summed up: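 COS-1 cells were transfected with Shh and HA-Hhat and reseeded on coverslips after 24 h. A day later they were fixed in 4% paraformaldehyde for 20 min and permeabilized with 0.2% Triton X-100. After blocking in 3% BSA, cells took rabbit anti-Shh (1:100) and mouse anti-HA (1:200) for 1 h, then Alexa-conjugated secondaries and Hoechst for 45 min. Confocal imaging at 63X: 5–10 images per slide, ≥2 slides per condition, three experiments. Protein levels by Western blot.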

In data set [3] the test system is Shh signaling (Gli1 activation) in NIH 3T3 cells. Kind of data set: Gli-responsive luciferase reporter assay in Shh-transfected NIH 3T3 cells. Conditions: for Gli-responsive luciferase activation (FL/RL ratio): NIH 3T3 cells cotransfected with Shh, 10 μM, 24 h. The format is cell-based. In short, it runs like this:
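NIH 3T3 cells cotransfected with pRL-TK, 8XGliBS-firefly luciferase (or mutant reporter) and Shh plasmids. Seeded 24 h later at 1×10^6 cells/well and grown to confluence. Treated 24 h with DMSO or 10 μM test compound. Firefly and Renilla luciferase measured in lysates; FL/RL ratio normalized to DMSO-treated cells.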

For data set [4], the system named is Gli1 activation in Shh Light II cells. As to the kind of experiment: Gli luciferase reporter assay in Shh Light II cells. The format is cell-based. Conditions: 10 μM RU-SKI 43, 24 h. In short, it runs like this:
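Shh Light II cells (stable Gli1 luciferase reporter) grown to confluence, moved to 0.5% serum medium, and exposed 24 h to DMSO or 10 μM test compound, with or without 100 nM SAG or 1 μg/mL Shh (C24II). Dual firefly/Renilla luciferase read in lysates. FL/RL ratio normalized to cells given DMSO or compound alone; experiment done at least twice.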

Data set [5] has as its system Shh signaling in SuFu−/− cells. Kind of data set: Gli luciferase reporter assay in SuFu-/- cells. Type of data set: cell-based, murine. Conditions: 10 μM, 24h. In short, it runs like this: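 SuFu−/− mouse embryonic fibroblasts transfected with wild-type or mutant 8XGliBS-firefly luciferase plus pRL-TK Renilla plasmids. Reseeded 24 h later, grown to confluence, then given DMSO or 10 μM test compound for 24 h. Dual luciferase measured in lysates as FL/RL ratio; mean ± SD (n=2–4), experiment run at least twice.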
In general terms: Reporter assays use an easily measured gene product as a stand-in for the process of interest.

Data set [6] deals with paracrine Shh signaling in C3H10T1/2 cells. As to the kind of experiment: C3H10T1/2 alkaline phosphatase reporter assay. Type of data set: cell-based. In short, it runs like this: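 C3H10T1/2 reporter cells and COS-1 cells transfected with HA-Hhat and Shh plasmids plated alone or cocultured (4:1), 24 h at 37°C. Medium then switched to DMSO or 10 μM test compound for 72 h, with re-addition at 48 h. Alkaline phosphatase measured in lysates with a fluorogenic FDP substrate kit, read over 30 min at 5-min intervals; mean ± SD, n=3.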

The nature of data set [7]: Half-life in mouse plasma after IV administration. Type of data set: in vivo.

The results in this text go back to paper PMC3604071 (Nature chemical biology, 2013).

“Also recorded” adds a separate entry of the source.

One may read the Ki as the dissociation constant of the complex between target and ligand, obtained from inhibition or displacement. Low readings indicate higher affinity, high ones lower affinity. Usually half-life stands for the time needed for the level to fall by half in the phase considered. A high value points to slow decline.

Hhat, sequence (Q5VTY9 whole entry): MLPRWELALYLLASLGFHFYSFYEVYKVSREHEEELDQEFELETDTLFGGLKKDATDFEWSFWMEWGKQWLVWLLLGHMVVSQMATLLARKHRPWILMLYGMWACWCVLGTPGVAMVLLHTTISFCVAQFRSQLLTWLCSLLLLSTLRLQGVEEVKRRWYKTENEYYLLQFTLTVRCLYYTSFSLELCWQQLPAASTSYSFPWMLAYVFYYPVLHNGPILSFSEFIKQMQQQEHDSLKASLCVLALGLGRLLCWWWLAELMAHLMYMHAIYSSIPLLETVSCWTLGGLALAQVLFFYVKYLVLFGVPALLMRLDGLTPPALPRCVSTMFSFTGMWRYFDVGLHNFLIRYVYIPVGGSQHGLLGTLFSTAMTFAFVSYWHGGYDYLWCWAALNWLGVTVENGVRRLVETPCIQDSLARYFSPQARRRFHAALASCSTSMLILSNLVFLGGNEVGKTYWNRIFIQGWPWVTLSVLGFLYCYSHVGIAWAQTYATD

Molecule `CCC(C)CNCC(=O)N1CCc2sccc2C1COc1cccc(C)c1` (stereo not shown) [RU-SKI 43, 2-((2-methylbutyl)amino)-1-(4-((m-tolyloxy)methyl)-6,7-dihydrothieno[3,2-c]pyridin-5(4H)-yl)ethanone] gave a Ki at Hhat of 6.9 µM. Moreover, the “Inhibition of Shh palmitoylation in cells” value in [1] (COS-1 cells expressing HA-Hhat and Shh, 0, 10 or 20 μM, 5 h) was “Dose-dependent inhibition”. In addition, the “Radiolabel incorporation into ShhN in cells” value in data set [1] (COS-1 cells expressing HA-Hhat and Shh, 25 μM compound, 16 h) is given as “strongly inhibited”. In data set [1] (COS-1 cells transfected with Shh only, 10 µM), the “Palmitoylation of Shh by endogenous Hhat” value is reported as “inhibited”. Further, in data set [1] (transfected COS-1 cells, increasing amounts of Hhat, 10µM), the “Effect of Hhat overexpression on inhibition of Shh palmitoylation” value is “reduced the ability of RU-SKI 43 to inhibit Shh palmitoylation”. The “Effect of Porcupine overexpression on inhibition of Shh palmitoylation” value in data set [1] (transfected COS-1 cells, increasing amounts of Porcupine, 10µM) was “no effect”. For the same molecule, the “Palmitoylation of H-Ras” value in the data set with palmitoylation of H-Ras is “Neither palmitoylation of H-Ras and Fyn nor myristoylation of c-Src was affected”. Besides, in the data set on palmitoylation of Fyn, the “Palmitoylation of Fyn” value is “Neither palmitoylation of H-Ras and Fyn nor myristoylation of c-Src was affected”. Moreover, in the data set on myristoylation of c-Src, the “Myristoylation of c-Src” value was “Neither palmitoylation of H-Ras and Fyn nor myristoylation of c-Src was affected”. Moreover, the “Fatty acylation of Wnt3a by Porcupine” value at Porcupine (10 μM) is listed as “does not inhibit Porcupine; also recorded: no effect”. The “Shh autoprocessing, steady-state levels of Shh and Hhat, subcellular localization of Shh and Hhat” value in data set [2] is recorded as “did not alter”. Besides, the “Gli-responsive luciferase activation (FL/RL ratio)” value in data set [3] is listed as “blocks Gli activation; also recorded: blocked luciferase activation”. In addition, the “Rescue of the inhibitory effect with SAG or Shh (C24II)” value in data set [3] (Shh-transfected NIH 3T3 cells, 10µM RU-SKI 43 with 100nM SAG or 1µg/mL Shh (C24II), 24h) is “not able to rescue”. Also, the “Effect on activation of Gli1 by SAG” value in data set [4] (100 nM SAG) is “does not affect exogenous Shh pathway activation; also recorded: no effect”. Further, the “Effect on activation of Gli1 by recombinant Shh (C24II)” value in data set [4] (1μg/mL Shh (C24II)) is “does not affect exogenous Shh pathway activation; also recorded: no effect”. Besides, the “Effect on Shh signaling in SuFu−/− cells” value in data set [5] is “does not affect Shh pathway activation; also recorded: no effect”. For the same molecule, in data set [6] (C3H10T1/2 cocultured with COS-1 expressing Shh and Hhat, 10 μM, 72h), the “Alkaline phosphatase (AP) activity” value was “blocks paracrine Shh signaling; also recorded: reduced to baseline”. In [7], this molecule displayed a half-life of 17 min.

With `Cc1cc(-c2ccc(CC(=O)Nc3ccc(-c4cccnc4)cc3)cc2)ccn1` [Wnt C59, reference compound], the “Fatty acylation of Wnt3a by Porcupine” value on Porcupine (100 nM) is on record as “blocked radiolabel incorporation”.

Regarding `Cc1c(C(=O)Nc2ccc(N3C[C@@H](C)O[C@@H](C)C3)nc2)cccc1-c1ccc(OC(F)(F)F)cc1` [LDE225, reference compound], the “Gli-responsive luciferase activation (FL/RL ratio)” value in [3] is recorded as “blocked luciferase activation”.

Consider `CNC1CCC(N(Cc2cccc(-c3ccncc3)c2)C(=O)c2sc3ccccc3c2Cl)CC1` (stereo not shown) [SAG, reference compound], for which, in data set [3] (Shh-expressing NIH 3T3 cells, 100nM SAG), the “Gli1 activation in untreated Shh-expressing cells” value was “neither SAG (Supplementary Fig. 8) nor overexpression of Smo[17] activated Gli1 to levels higher than those achieved with Shh alone”.

B1: Noggin: the BMP inhibitor Noggin (protein, UniProt Q13253 28-232, looked up)
Noggin: QHYLHIRPAPSDNLPLVDLIEHPDPIFDPKEKDLNETLLRSLLGGHYDPGFMATSPPEDRPGGGGGAAGGAEDLAELDQLLRQRPSGAMPSEIKGLEFSEGLAQGKKQRLSKKLRRKLQMWLWSQTFCPVLYAWNDLGSRFWPRYVKVGSCFSKRSCSVPEGMVCKPSKSVHLTVLRWRCQRRGGQRCGWIPIQYPIISECKCSC
With B1, in data set [6] (BMP inhibitor control, concentration not given), the “Alkaline phosphatase (AP) activity” value is listed as “no effect”.
